Series [1] in a line: melting temperature; fluorescence melt of hairpins on a sequencing array, two-state fit, raised by 9.35 °C to match UV melts. The note with it: sodium 0.088 M. In short, it runs like this:
(§1)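 Two-state fits, bootstrapped, provided melting temperature and folding enthalpy from Cy3 fluorescence normalised to pre-quench Cy3 and to control constructs. Library hairpins with annealed Cy3 and quencher oligos were imaged on a sequenced MiSeq flow cell in 50 mM Na-HEPES pH 8.0, 25 mM NaCl, at 2.5 °C intervals up to 60 °C. Four replicates were combined with inverse-variance weighting. A 9.35 °C upward shift was applied to fitted temperatures to match UV melts.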

Series [2] is described as follows: folding enthalpy; higher = less favourable; fluorescence melt of hairpins on a sequencing array, two-state fit. To be noted: sodium 0.088 M. The essentials:
as §1

Turning to GCGTCCCTACGC ((((....)))), the Tm in series [1] stood at 53.7 °C. For the same sequence, in series [2], the folding enthalpy was -23.2 kcal/mol.

On to GGTGCTGGAAACAGTGCC ((..(((....)))..)), for which the Tm in series [1] was 50.1 °C. Also, the folding enthalpy in series [2] was -37.8 kcal/mol.

In the case of GGGCACTCGAAAGAGCCC (((..(((....)))))), in series [1], the Tm was 50.9 °C. Further, the folding enthalpy in series [2] is -31.1 kcal/mol.

With GATCGAGATGTCGATC ((((((....)))))), the Tm in series [1] came to 52.5 °C. Besides, the folding enthalpy in series [2] was -37 kcal/mol.

Consider GTGTGAGGAAACTTACGC (.((.((....)).)).), for which the Tm in series [1] is 33.7 °C. Also, in series [2], the folding enthalpy is -17.7 kcal/mol.

With GATCGGTAGCCGATC ((((((...)))))), the Tm in series [1] was 55.4 °C. Moreover, the folding enthalpy in series [2] was -42.2 kcal/mol.

Turning to GTCGGGCGAAAGCCGGAC (((.(((....))).))), the Tm in series [1] came to 67.7 °C. For the same sequence, in series [2], the folding enthalpy is -27.7 kcal/mol.

GTCTGTCGAAAGACCGAC (((.(((....))).))): the Tm in series [1] came out at 47.7 °C. The folding enthalpy in series [2] was -27.8 kcal/mol.

GATCTGAAGGCAGATC ((((((....)))))): the Tm in series [1] stood at 45.3 °C. In addition, the folding enthalpy in series [2] was -41.9 kcal/mol.

As for GCGGTGCCCCGC ((((....)))), the Tm in series [1] was determined as 54.3 °C. The folding enthalpy in series [2] was -18.8 kcal/mol.

For GGCGGCGAAAGCCTGGCC ((((((....)))..))), the Tm in series [1] was determined as 61.8 °C. For the same sequence, the folding enthalpy in series [2] was -19.9 kcal/mol.

Regarding GGCATAGGAAACTACGCC (((.(((....))).))), the Tm in series [1] was determined as 41.1 °C. For the same sequence, in series [2], the folding enthalpy is -28.2 kcal/mol.

As for GATCGCCTGCGCGATC ((((((....)))))), the Tm in series [1] came out at 67.2 °C. The folding enthalpy in series [2] is -32 kcal/mol.

On to GAGTCAGGAAACCGACTC (((((.(....).))))), for which, in series [1], the Tm is 46.6 °C. Besides, in series [2], the folding enthalpy is -36.8 kcal/mol.

Regarding GATCCAGCCCTGGATC ((((((....)))))), the Tm in series [1] is 54.1 °C. Further, the folding enthalpy in series [2] was -48 kcal/mol.

Take GTTGACGAAAGTCTCAAC ((((((....)))..))): the Tm in series [1] worked out at 28 °C. In addition, in series [2], the folding enthalpy was -9.94 kcal/mol.

On to GATCGGTGACCCGATC ((((((....)))))), for which, in series [1], the Tm was found to be 55.8 °C. Also, the folding enthalpy in series [2] is -36.5 kcal/mol.

In the case of GGGATGGGAAACCACCCC (((.(((....))).))), in series [1], the Tm came to 47.3 °C. In addition, the folding enthalpy in series [2] was -32 kcal/mol.

In the case of GCCTAGCGAAAGCGTGGC (((..((....))..))), the Tm in series [1] stood at 64.5 °C. In series [2], the folding enthalpy is -30.2 kcal/mol.

As for GATTTGGGAAACTAAATC (((((.(....).))))), the Tm in series [1] was 36.6 °C. For the same sequence, in series [2], the folding enthalpy is -26.6 kcal/mol.

Take GCTACTGGAAACAGTAAC (.(((((....))))).): the Tm in series [1] is 31.5 °C. Also, in series [2], the folding enthalpy is -16 kcal/mol.

For GCAACCGGAAACGGTCAC (..((((....))))..), in series [1], the Tm was found to be 24.9 °C. The folding enthalpy in series [2] is -8.88 kcal/mol.

In the case of GATCATTCAAATGATC ((((((....)))))), the Tm in series [1] amounted to 47.3 °C. Also, in series [2], the folding enthalpy was -34 kcal/mol.

Consider GCTAGGAAACTAGC (((((....))))), for which the Tm in series [1] came out at 50.8 °C. In addition, in series [2], the folding enthalpy was -25.6 kcal/mol.

With GCCCTCGAAAGAGGAGGC ((((((....)))..))), the Tm in series [1] amounted to 51.9 °C. In series [2], the folding enthalpy was -17 kcal/mol.

In the case of GATCCAGGACTGGATC ((((((....)))))), the Tm in series [1] was 56.2 °C. Besides, in series [2], the folding enthalpy is -41.1 kcal/mol.

Consider GCGGACTACCGC ((((....)))), for which the Tm in series [1] came to 54 °C. Besides, the folding enthalpy in series [2] is -27.9 kcal/mol.

Turning to GTGTCGCGAAAGCGTCAC (((.(((....))).))), in series [1], the Tm came to 63 °C. In series [2], the folding enthalpy is -31.9 kcal/mol.

In the case of GTGGGCGAAAGCCATCAC ((((((....)))..))), the Tm in series [1] came out at 39.7 °C. For the same sequence, the folding enthalpy in series [2] was -11.4 kcal/mol.

Regarding GGGTGACGAAAGTCTCCC (((.(((....))).))), in series [1], the Tm stood at 60.3 °C. In addition, the folding enthalpy in series [2] is -36.2 kcal/mol.

Take GTCCTCGAAAGAGTAGAC ((((((....)))..))): the Tm in series [1] stood at 35.9 °C. Further, the folding enthalpy in series [2] is -19.8 kcal/mol.

Consider CGTAGCGGAAACGCGACG (((.(((....))).))), for which, in series [1], the Tm came out at 59.1 °C. In addition, in series [2], the folding enthalpy was -31 kcal/mol.

GTGTAGGGAAACCTGCAC (((.(((....))).))): in series [1], the Tm is 50.3 °C. For the same sequence, the folding enthalpy in series [2] is -29.7 kcal/mol.

Consider GTGTACCGAAAGGTCCAC (((.(((....))).))), for which the Tm in series [1] was found to be 48.1 °C. Besides, the folding enthalpy in series [2] is -31 kcal/mol.

Consider GACCCCGGAAACGGAGTC (((.(((....))).))), for which the Tm in series [1] was found to be 47.2 °C. Also, the folding enthalpy in series [2] was -31.4 kcal/mol.

Consider GCAAGGCGAAAGCCCGGC ((..(((....)))..)), for which the Tm in series [1] amounted to 45.9 °C. Also, the folding enthalpy in series [2] is -17.4 kcal/mol.

For the sequence GGGCTGGGAAACCAGCTC (.(((((....))))).), the Tm in series [1] was determined as 58.7 °C. The folding enthalpy in series [2] is -26.6 kcal/mol.

Take GCTGTGCGAAAGCAAGGC ((..(((....)))..)): the Tm in series [1] is 50.6 °C. For the same sequence, the folding enthalpy in series [2] was -20 kcal/mol.

With GGTTTGGGAAACTAGACC (((.(.(....).).))), the Tm in series [1] was found to be 30.7 °C. In addition, the folding enthalpy in series [2] was -18.1 kcal/mol.

As for GTTGGGCCGAAAGGCAAC (((..(((....)))))), the Tm in series [1] is 45.4 °C. Also, in series [2], the folding enthalpy is -15.3 kcal/mol.

Turning to GCTTCGCGAAAGCAAGGC ((.(.((....)).).)), in series [1], the Tm turned out to be 36.1 °C. Moreover, in series [2], the folding enthalpy is -12.3 kcal/mol.

In the case of GGTAGGGGAAACCTTGCC ((.(.((....)).).)), the Tm in series [1] is 34.7 °C. Also, the folding enthalpy in series [2] is -20.2 kcal/mol.

Consider GATCTTACATAAGATC ((((((....)))))), for which the Tm in series [1] turned out to be 43.1 °C. Besides, the folding enthalpy in series [2] was -35.9 kcal/mol.

As for GATCTGGCCGCAGATC ((((((....)))))), the Tm in series [1] stood at 52.3 °C. In series [2], the folding enthalpy is -36 kcal/mol.

For GCCTAGGAAACTAGGC ((((((....)))))), in series [1], the Tm is 58.7 °C. Also, the folding enthalpy in series [2] is -36.2 kcal/mol.

For the sequence GATCGATAGCTCGATC ((((((....)))))), the Tm in series [1] is 49.6 °C. In addition, the folding enthalpy in series [2] is -41.9 kcal/mol.

Regarding GCCCAAGAAATTGGGC ((((((....)))))), the Tm in series [1] was 63.1 °C. Also, in series [2], the folding enthalpy is -33.3 kcal/mol.

Turning to GGTATGGGAAACCATGTC (..((((....))))..), the Tm in series [1] turned out to be 27.4 °C. For the same sequence, in series [2], the folding enthalpy was -13.5 kcal/mol.

For GCGGAACGAAAGTTCGC (((.(((....)))))), the Tm in series [1] was determined as 58.9 °C. Also, the folding enthalpy in series [2] was -24.4 kcal/mol.

For the sequence GTCAACGGAAACGTTAAC ((.((((....)))).)), the Tm in series [1] was 33.7 °C. In series [2], the folding enthalpy is -17.6 kcal/mol.

On to GATCCGCTACCGGATC ((((((....)))))), for which the Tm in series [1] was determined as 56.8 °C. Moreover, the folding enthalpy in series [2] is -48 kcal/mol.

As to GGAGCTCCGAAAGGATCC (((..(((....)))))), the Tm in series [1] was 30.5 °C. In series [2], the folding enthalpy was -10.9 kcal/mol.

GATCCCCGATGGGATC ((((((....)))))): in series [1], the Tm was determined as 60.9 °C. For the same sequence, in series [2], the folding enthalpy was -34.5 kcal/mol.

For GATCGGGGACCCGATC ((((((....)))))), in series [1], the Tm was 63 °C. Also, the folding enthalpy in series [2] is -45.9 kcal/mol.

For GATCATTACGATGATC ((((((....)))))), the Tm in series [1] amounted to 48.5 °C. Further, the folding enthalpy in series [2] is -34.9 kcal/mol.

As to GCATATCGAAAGATCTGC (((.(((....))).))), in series [1], the Tm was 43.9 °C. Also, the folding enthalpy in series [2] is -31.2 kcal/mol.
